Reference: ChEMBL document CHEMBL4152240, “Synthesis, cytotoxicity and structure-activity relationship of indolizinoquinolinedione derivatives as DNA topoisomerase IB catalytic inhibitors” (2018)
Active and inactive are the calls of the source. No cut-off for these calls is given here.

What was measured:
[1] = tested on: Huh-7; experiment: Cytotoxicity against human HuH7 cells assessed as growth inhibition after 72 hrs by MTT assay; assay type: functional; settings: Huh-7, 72 h
Outline: (§1)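 Five-dose MTT growth assay, compounds predissolved in DMSO, 72 h exposure at 37 C. Cells kept in RPMI-1640 or DMEM, 37 C, 5% CO2, passage 3-6. MTT (1 mg/mL in PBS) added for 4 h, formazan dissolved in DMSO, OD 570 nm. GI50 (50% growth inhibition) by nonlinear regression. Means ± SD, at least three repeats.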

[2] = tested on: HCT-116; experiment: Cytotoxicity against human HCT116 cells assessed as growth inhibition after 72 hrs by MTT assay; assay type: functional; settings: HCT-116, 72 h; outline: as §1
[3] = tested on: DU-145; experiment: Cytotoxicity against human DU145 cells assessed as growth inhibition after 72 hrs by MTT assay; assay type: functional; settings: DU-145, 72 h; outline: as §1
[4] = molecular target: T1, Topoisomerase I (Bos taurus) (UniProt Q2HPH0); experiment: Inhibition of calf thymus TOP1-mediated relaxation of supercoiled pBR322 DNA at 25 uM after 30 mins by agarose gel electrophoresis relative to camptothecin
T1 sequence (whole entry): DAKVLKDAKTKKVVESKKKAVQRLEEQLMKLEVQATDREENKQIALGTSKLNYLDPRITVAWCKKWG
Outline: (§2)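 0.5 µg supercoiled pBR322 in buffer (10 mM Tris-HCl pH 7.5, 50 mM KCl, 5 mM MgCl2, BSA, DTT) with 1 unit calf thymus TOP1, with or without compound (0.2-125 µM), 30 min at 37 C. Run on 0.8% agarose/TBE at 4.6 V/cm for 1.5 h, gel red stained. Activity graded in bands (e.g. +++ 81-120%). At least two independent repeats.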

[5] = tested on: A549; experiment: Cytotoxicity against human A549 cells assessed as growth inhibition after 72 hrs by MTT assay; assay type: functional; settings: A549, 72 h; outline: as §1
[6] = tested on: CCRF-CEM; experiment: Cytotoxicity against human CCRF-CEM cells assessed as growth inhibition after 72 hrs by MTT assay; assay type: functional; outline: as §1
[7] = tested on: DNA; experiment: Induction of unwinding effect of Escherichia coli relaxed pBR322 DNA at 1 to 9 uM preincubated with DNA for 10 mins followed by excess calf thymus TOP1 addition and measured after 30 mins by agarose gel electrophoresis; assay type: nucleic-acid assay
Outline: (§3)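 Compound (1, 3, 9 µM) preincubated with pBR322 DNA, supercoiled or relaxed, at room temperature for 10 min. Excess TOP1 then added and incubated 30 min at 37 C. Stopped with SDS/proteinase K. Ethidium bromide (0.3-1.2 mg/L) as positive control. Run on 0.8% agarose in TBE at 4.6 V/cm for 1.5 h, stained with gel red, UV visualized.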

[8] = tested on: DNA; experiment: Induction of unwinding effect of Escherichia coli supercoiled pBR322 DNA at 1 to 9 uM preincubated with DNA for 10 mins followed by excess calf thymus TOP1 addition and measured after 30 mins by agarose gel electrophoresis; assay type: nucleic-acid assay; outline: as §3
[9] = molecular target: T1, Topoisomerase I (Bos taurus); experiment: Inhibition of calf thymus TOP1-mediated relaxation of supercoiled pBR322 DNA at 125 uM after 30 mins by agarose gel electrophoresis relative to control; outline: as §2
[10] = tested on: HCT-116; experiment: Induction of apoptosis in human HCT116 cells assessed as early apoptotic cells at 1 uM after 12 hrs by annexin V-FITC/propidium iodide staining-based flow cytometric method (reference value: 0.47 to 1.19%); assay type: functional
[11] = tested on: HCT-116; experiment: Induction of apoptosis in human HCT116 cells assessed as late apoptotic cells at 3 uM after 12 hrs by annexin V-FITC/propidium iodide staining-based flow cytometric method (reference value: 0.34 to 0.81%); assay type: functional
[12] = tested on: HCT-116; experiment: Induction of apoptosis in human HCT116 cells assessed as late apoptotic cells at 1 uM after 12 hrs by annexin V-FITC/propidium iodide staining-based flow cytometric method (reference value: 0.34 to 0.81%); assay type: functional
[13] = tested on: HCT-116; experiment: Induction of apoptosis in human HCT116 cells assessed as viable cells at 1 uM after 12 hrs by annexin V-FITC/propidium iodide staining-based flow cytometric method (reference value: 97.60 to 98.95%); assay type: functional; settings: HCT-116, 12 h, read-out: Activity
[14] = tested on: HCT-116; experiment: Induction of apoptosis in human HCT116 cells assessed as early apoptotic cells at 3 uM after 12 hrs by annexin V-FITC/propidium iodide staining-based flow cytometric method (reference value: 0.47 to 1.19%); assay type: functional
[15] = molecular target: T1, Topoisomerase I (Bos taurus); experiment: Inhibition of calf thymus TOP1-mediated relaxation of supercoiled pBR322 DNA after 30 mins by agarose gel electrophoresis; outline: as §2
[16] = tested on: HCT-116; experiment: Induction of apoptosis in human HCT116 cells after 12 hrs by annexin V-FITC/propidium iodide staining-based flow cytometric method; assay type: functional, cell-based
[17] = tested on: HCT-116; experiment: Induction of apoptosis in human HCT116 cells assessed as viable cells at 9 uM after 12 hrs by annexin V-FITC/propidium iodide staining-based flow cytometric method (reference value: 97.60 to 98.95%); assay type: functional; settings: HCT-116, 12 h, read-out: Activity
[18] = tested on: HCT-116; experiment: Induction of apoptosis in human HCT116 cells assessed as viable cells at 3 uM after 12 hrs by annexin V-FITC/propidium iodide staining-based flow cytometric method (reference value: 97.60 to 98.95%); assay type: functional; settings: HCT-116, 12 h, read-out: Activity
[19] = tested on: HCT-116; experiment: Induction of apoptosis in human HCT116 cells assessed as late apoptotic cells at 9 uM after 12 hrs by annexin V-FITC/propidium iodide staining-based flow cytometric method (reference value: 0.34 to 0.81%); assay type: functional
[20] = tested on: HCT-116; experiment: Induction of apoptosis in human HCT116 cells assessed as early apoptotic cells at 9 uM after 12 hrs by annexin V-FITC/propidium iodide staining-based flow cytometric method (reference value: 0.47 to 1.19%); assay type: functional

SMILES	inhibition [4] [%]	Activity [7]	Activity [8]	inhibition [9] [%]	inhibition [15]	GI50 [1] [µM]	GI50 [2] [µM]	GI50 [3] [µM]	GI50 [5] [µM]	GI50 [6] [µM]	Activity [10] [%]	Activity [11] [%]	Activity [12] [%]	viability at 1 µM [13] [%]	Activity [14] [%]	Activity [16]	viability at 9 µM [17] [%]	viability at 3 µM [18] [%]	Activity [19] [%]	Activity [20] [%]
CN(C)CCOC(=O)c1c2c(n3cccc(F)c13)C(=O)c1ncccc1C2=O	41 to 80	–	–	–	–	0.31	0.092	0.69	27.2	1.09	–	–	–	–	–	–	–	–	–	–
CCOC(=O)c1c2c(n3ccc(NC(=O)CCN4CCCCC4)cc13)C(=O)c1ncccc1C2=O	81 to 120	inactive	inactive	–	–	1.15	1.43	3.12	2.65	0.11	–	–	–	–	–	–	–	–	–	–
O=C1c2cccnc2C(=O)c2c1c(C(=O)OCCCN1CCCC1)c1c(Cl)cccn21	< 40	–	–	–	–	12.2	38.2	8.32	24.5	85.3	–	–	–	–	–	–	–	–	–	–
CCOC(=O)c1c2c(n3ccc(NC(=O)CCN4CCCC4)cc13)C(=O)c1ncccc1C2=O	41 to 80	–	–	–	–	1.8	1.9	0.7	29.3	0.54	–	–	–	–	–	–	–	–	–	–
CCOC(=O)c1c2c(n3ccccc13)C(=O)c1ncccc1C2=O	81 to 120	inactive	inactive	–	–	0.85	0.33	0.093	0.16	0.68	–	–	–	–	–	–	–	–	–	–
O=C1c2cnncc2C(=O)c2c1c(C(=O)OCCN1CCOCC1)c1ccccn21	81 to 120	inactive	inactive	–	–	2.92	3.43	1.22	0.86	1.35	–	–	–	–	–	–	–	–	–	–
O=C1c2cccnc2C(=O)c2c1c(C(=O)OCCN1CCCC1)c1c(Cl)cccn21	< 40	–	–	–	–	2.25	10.2	1.58	5.39	48.2	–	–	–	–	–	–	–	–	–	–
CCOC(=O)c1c2c(n3ccc(NC(=O)CCN4CCOCC4)cc13)C(=O)c1ncccc1C2=O	81 to 120	inactive	inactive	–	–	0.34	0.3	16.4	9.68	0.6	–	–	–	–	–	–	–	–	–	–
CCOC(=O)c1c2c(n3ccc(NC(=O)CCN(C)C)cc13)C(=O)c1ncccc1C2=O	41 to 80	–	–	–	–	1.65	1.75	2.27	19.6	0.29	–	–	–	–	–	–	–	–	–	–
CN(C)CCCOC(=O)c1c2c(n3cccc(F)c13)C(=O)c1ncccc1C2=O	81 to 120	Active	Active	–	–	0.08	0.066	0.025	0.018	0.37	–	–	–	–	–	–	–	–	–	–
CN1CCN(CCCOC(=O)c2c3c(n4cccc(F)c24)C(=O)c2ncccc2C3=O)CC1	41 to 80	–	–	–	–	0.042	0.044	0.073	0.021	0.32	–	–	–	–	–	–	–	–	–	–
O=C1c2cccnc2C(=O)c2c1c(C(=O)OCCCN1CCCCC1)c1c(Cl)cccn21	41 to 80	–	–	–	–	1.32	5.15	1.73	0.89	5.35	–	–	–	–	–	–	–	–	–	–
O=C1c2cccnc2C(=O)c2c1c(C(=O)OCCCN1CCCCC1)c1c(F)cccn21	> 121	inactive	inactive	100	Dose-dependent effect	0.12	0.027	0.21	0.072	0.35	2.14	16.74	3.98	93.4	2.5	Dose-dependent effect	61.7	79	31.59	4.73
O=C1c2cccnc2C(=O)c2c1c(C(=O)OCCN1CCCCC1)c1c(Cl)cccn21	> 121	Active	Active	–	–	0.17	0.31	2.52	0.12	0.39	–	–	–	–	–	–	–	–	–	–
O=C1c2nccnc2C(=O)c2c1c(C(=O)OCCN1CCOCC1)c1ccccn21	41 to 80	–	–	–	–	7.33	13.2	2.55	8.52	1.61	–	–	–	–	–	–	–	–	–	–

The next lines start with results.

inhibition [4] [%]	Activity [7]	Activity [8]	inhibition [9] [%]	inhibition [15]	SMILES	GI50 [1] [µM]	GI50 [2] [µM]	GI50 [3] [µM]	GI50 [5] [µM]	GI50 [6] [µM]	Activity [10] [%]	Activity [11] [%]	Activity [12] [%]	viability at 1 µM [13] [%]	Activity [14] [%]	Activity [16]	viability at 9 µM [17] [%]	viability at 3 µM [18] [%]	Activity [19] [%]	Activity [20] [%]
41 to 80	–	–	–	–	CN1CCN(CCOC(=O)c2c3c(n4cccc(F)c24)C(=O)c2ncccc2C3=O)CC1	0.11	0.044	0.029	0.052	0.45	–	–	–	–	–	–	–	–	–	–
41 to 80	–	–	–	–	O=C1c2cccnc2C(=O)c2c1c(C(=O)OCCCN1CCCC1)c1c(F)cccn21	0.11	0.029	0.092	0.08	0.51	–	–	–	–	–	–	–	–	–	–
> 121	inactive	inactive	100	Dose-dependent effect	O=C1c2cccnc2C(=O)c2c1c(C(=O)OCCN1CCCCC1)c1c(F)cccn21	0.059	0.025	0.091	0.29	0.38	2.12	10.47	2.39	95.2	1.26	Dose-dependent effect	57.1	86.9	38.17	2.47
41 to 80	–	–	–	–	O=C1c2cccnc2C(=O)c2c1c(C(=O)OCCN1CCOCC1)c1c(Cl)cccn21	30.3	28.6	29.5	48.6	61.3	–	–	–	–	–	–	–	–	–	–
< 40	–	–	–	–	O=C1c2cccnc2C(=O)c2c1c(C(=O)OCCN1CCOCC1)c1c(F)cccn21	0.57	0.11	0.23	0.13	1.1	–	–	–	–	–	–	–	–	–	–
< 40	–	–	–	–	O=C1c2cccnc2C(=O)c2c1c(C(=O)OCCCN1CCOCC1)c1c(Cl)cccn21	28.4	19.1	29.1	37.5	68.6	–	–	–	–	–	–	–	–	–	–
> 121	inactive	inactive	–	–	O=C1c2ncccc2C(=O)c2c1c(C(=O)OCCN1CCOCC1)c1ccccn21	14.2	11.1	1.2	4.52	70.5	–	–	–	–	–	–	–	–	–	–
< 40	–	–	–	–	O=C1c2cccnc2C(=O)c2c1c(C(=O)OCCCN1CCOCC1)c1c(F)cccn21	0.13	0.038	0.25	0.23	0.49	–	–	–	–	–	–	–	–	–	–
